Measurements as given in ChEMBL document CHEMBL2150952 (J Med Chem, 2011).
The source made the active and inactive calls. The calls are words filed in the database; no cut-off is given here.

Legend:
HepG2 = assay: Ratio IC50 for SCD-1 activity in organic anion transporting polypeptides-deficient human HepG2 cells to IC50 for SCD-1 activity in Sprague-Dawley rat Hepatocytes expressing organic anion transporting polypeptides; type: cell-based
Method in brief: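 Cellular SCD IC50s measured in human HepG2 cells (lacking active OATPs) and in rat hepatocytes (active OATPs). Hepatocytes preincubated with compound for 15 min at 37 °C, then given 14C-stearic acid (final 0.5 μCi/ml) for 1 h with shaking. Lipids hydrolysed in 2N NaOH at 75 °C, acidified and extracted. Radiolabelled oleic and stearic acid resolved by HPLC with flow scintillation detection. Mean of at least n = 3. HepG2 IC50 divided by hepatocyte IC50.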

Acyl-CoA desaturase 1 [1] = molecular target: T1, Acyl-CoA desaturase 1 (Rattus norvegicus, UniProt P07308); assay: Inhibition of SCD-1 activity in Sprague-Dawley rat microsome assessed as reduction in [I-14C] stearoyl CoA desaturation by scintillation counting; type: microsomes
T1 sequence (P07308 whole entry): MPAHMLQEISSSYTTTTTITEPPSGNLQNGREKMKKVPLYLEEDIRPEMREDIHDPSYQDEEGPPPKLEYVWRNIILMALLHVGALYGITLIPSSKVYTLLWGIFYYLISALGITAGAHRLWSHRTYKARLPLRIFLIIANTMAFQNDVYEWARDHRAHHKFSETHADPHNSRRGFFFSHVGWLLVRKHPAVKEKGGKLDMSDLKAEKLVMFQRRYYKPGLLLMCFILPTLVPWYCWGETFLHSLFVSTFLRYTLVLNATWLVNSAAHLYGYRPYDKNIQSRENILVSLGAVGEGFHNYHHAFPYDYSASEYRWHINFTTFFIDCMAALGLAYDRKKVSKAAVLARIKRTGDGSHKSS

Mus musculus [2] = assay: Antidiabetic activity in diet-induced obese C57BL6 mouse assessed as reduction in glucose AUC at 1 to 15 mg/kg, po administered 1 hr before oral glucose administration measured 2 hrs thereafter; type: functional; details: dose mg/kg 1-15
Mus musculus [3] = assay: Antidiabetic activity in diet-induced obese C57BL6 mouse assessed as reduction in glucose AUC at 1 to 10 mg/kg, po administered 1 hr before oral glucose administration measured 2 hrs thereafter; type: functional; details: dose mg/kg 1-10
Mus musculus [4] = assay: Inhibition of SCD activity in liver of diet-induced obese C57BL6 mouse assessed as reduction in desaturation induces at 30 mg/kg, po BID; type: functional, organism-based; design: dose 30 mg/kg
Liver [5] = assay: Drug level in liver of diet-induced obese C57BL6 mouse at 5 mg/kg, po QD; type: ADME, organism-based; design: dose 5 mg/kg, route oral; details: in vivo, read-out: Drug uptake
Method in brief: (§1)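 eDIO mice were dosed orally for 4 weeks, either 20 mg/kg bid or 5 mg/kg qd. Liver, Harderian gland and skin were taken at trough at study termination, and compound concentration was measured by LC-MS.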

Mus musculus [6] = assay: Toxicity in diet-induced obese C57BL6 mouse assessed as adverse effect in skin at 1 to 5 mg/kg, po QD; type: organism-based; design: dose 1-5 mg/kg, route oral; details: in vivo
Liver [7] = assay: Ratio drug uptake in liver to harderian gland of C57BL6 mouse at 10 mg/kg, po measured 6 hrs post dose; type: ADME, organism-based; design: dose 10 mg/kg, route oral; details: in vivo
Method in brief: (§2)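 Single oral dose of 10 mg/kg in 0.5% methylcellulose to fed C57BL6 mice (n = 2). Animals sacrificed 6 h post dose. Plasma, liver, skin and Harderian gland collected. Tissues homogenized in MeCN/water with internal standard and drug quantified by LC-MS against a standard curve made in blank plasma. Concentration ratio calculated.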

[8] = Drug level in harderian gland of diet-induced obese C57BL6 mouse at 5 mg/kg, po QD; type: ADME, organism-based; design: dose 5 mg/kg, route oral; details: in vivo, read-out: Drug uptake; method in brief: as §1
Mus musculus [9] = assay: Inhibition of SCD activity in skin of diet-induced obese C57BL6 mouse assessed as reduction in desaturation induces at 5 mg/kg, po QD; type: functional
Mus musculus [10] = assay: Antidiabetic activity in diet-induced obese C57BL6 mouse assessed as reduction in glucose AUC at 1 to 3 mg/kg, po administered 1 hr before oral glucose administration measured 2 hrs thereafter; type: functional; details: dose mg/kg 1-3
[11] = Cmax in plasma of fasted C57BL6 mouse at 2 mg/kg, iv and 10 mg/kg, po by LC-MS-MS analysis; type: ADME, organism-based
Method in brief: (§3)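 Fasted male C57BL6 mice received 2 mg/kg IV and 10 mg/kg PO. For the reference compound, IV was given as a solution in 60% PEG-200 and PO as a suspension in 1% methocel. Plasma levels were measured by LC-MS/MS. Values are the mean of n = 3 animals.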

Mus musculus [12] = assay: Inhibition of SCD activity in harderian gland of diet-induced obese C57BL6 mouse assessed as reduction in desaturation induces at 5 mg/kg, po QD; type: functional
Mus musculus [13] = assay: Inhibition of SCD activity in liver of diet-induced obese C57BL6 mouse assessed as reduction in desaturation induces at 5 mg/kg, po QD; type: functional
Mus musculus [14] = assay: Antidiabetic activity in diet-induced obese C57BL6 mouse assessed as reduction in body weight gain at 5 mg/kg, po QD; type: functional; design: scale not given: the % may be the effect or the level left
Method in brief: (§4)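 Male C57/Bl6 mice were fed a high fat diet for at least 18 weeks from 6 weeks of age, then given vehicle (1% methocel, bid) for 7 days and randomized by body weight. Oral dosing (qd or bid) ran for 28 days, with n = 8–10/group. Body weight, food intake and skin/eye scores were recorded twice weekly.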

Mus musculus [15] = assay: Toxicity in diet-induced obese C57BL6 mouse assessed as reduction in food intake at 1 to 5 mg/kg, po QD; type: organism-based; design: dose 1-5 mg/kg, route oral; details: in vivo
Method in brief: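 Obese male C57/Bl6 mice after at least 18 weeks of high fat diet and a 7-day vehicle run-in, randomized by body weight. Dosed orally at 1 or 5 mg/kg qd for 28 days (n = 8–10/group). Food consumption monitored twice weekly.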

[16] = Clearance in fasted C57BL6 mouse at 2 mg/kg, iv and 10 mg/kg, po by LC-MS-MS analysis; type: ADME, organism-based; details: in vivo; method in brief: as §3
Stearoyl-CoA desaturase = molecular target: T2, Stearoyl-CoA desaturase (Homo sapiens, UniProt O00767); assay: Inhibition of SCD-1 activity in organic anion transporting polypeptides-deficient human HepG2 cells assessed as reduction in [I-14C] stearoyl CoA desaturation by scintillation counting; type: cell-based
T2 sequence (O00767 whole entry): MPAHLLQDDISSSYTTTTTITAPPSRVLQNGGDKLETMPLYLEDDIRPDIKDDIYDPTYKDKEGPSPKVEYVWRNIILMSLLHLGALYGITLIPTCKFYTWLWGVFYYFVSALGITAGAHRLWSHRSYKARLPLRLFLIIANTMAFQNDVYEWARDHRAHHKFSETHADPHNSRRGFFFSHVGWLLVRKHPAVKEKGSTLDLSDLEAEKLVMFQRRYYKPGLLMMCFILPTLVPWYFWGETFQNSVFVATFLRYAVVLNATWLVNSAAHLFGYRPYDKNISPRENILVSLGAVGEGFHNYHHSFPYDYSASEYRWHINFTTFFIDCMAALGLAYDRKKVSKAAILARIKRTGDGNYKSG

Zone of skin = assay: Drug level in skin of diet-induced obese C57BL6 mouse at 5 mg/kg, po QD; type: ADME, organism-based; design: dose 5 mg/kg, route oral; details: in vivo, read-out: Drug uptake; method in brief: as §1
[17] = Volume of distribution in fasted C57BL6 mouse at 2 mg/kg, iv and 10 mg/kg, po by LC-MS-MS analysis; type: ADME, organism-based; details: in vivo
Method in brief: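 Fasted male C57BL6 mice given 2 mg/kg IV and 10 mg/kg PO. Plasma drug levels measured by LC-MS/MS, mean of n = 3 animals, and PK parameters derived from these.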

Mus musculus [18] = assay: Antidiabetic activity in po dosed diet-induced obese C57BL6 mouse assessed as reduction in body weight gain; type: functional, organism-based; method in brief: as §4
[19] = AUC in plasma of fasted C57BL6 mouse at 2 mg/kg, iv and 10 mg/kg, po by LC-MS-MS analysis; type: ADME, organism-based; method in brief: as §3
Mus musculus [20] = assay: Toxicity in diet-induced obese C57BL6 mouse assessed as adverse effect in eye at 1 to 5 mg/kg, po QD; type: organism-based; design: dose 1-5 mg/kg, route oral; details: in vivo
Acyl-CoA desaturase 1 [21] = molecular target: T1, Acyl-CoA desaturase 1; assay: Inhibition of SCD-1 activity in Sprague-Dawley rat Hepatocytes expressing organic anion transporting polypeptides assessed as reduction in [I-14C] […] desaturation by scintillation counting; type: cell-based, Hepatocyte
Method in brief: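 Rat hepatocytes (4 × 10^6 cells/mL) were preincubated with compound for 15 min at 37 °C/5% CO2. 14C-stearic acid (final 0.5 μCi/mL) was then added for 1 h with shaking. Cells were washed, hydrolyzed in 2N NaOH at 75 °C for 1 h, acidified and extracted. Radiolabeled oleic and stearic acids were quantified by HPLC with flow scintillation detection. Mean of at least n = 3.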

[22] = Ratio drug uptake in liver to plasma of C57BL6 mouse at 10 mg/kg, po measured 6 hrs post dose; type: ADME, organism-based; design: dose 10 mg/kg, route oral; details: liver and plasma; method in brief: as §2
Mus musculus [23] = assay: Antidiabetic activity in po dosed diet-induced obese fasted C57BL6 mouse assessed as increase in glucose clearance administered 1 hr before glucose challenge measured 12 hrs thereafter by OGTT; type: functional; details: in the assay text read “2 hrs” for “12 hrs”
Method in brief: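 Male C57/Bl6 mice were kept on a high fat diet for at least 14 weeks from 6 weeks of age, then fasted 16 h. Compound was given orally 1 h before a 2 g/kg oral glucose load.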

Mus musculus [24] = assay: Antidiabetic activity in diet-induced obese C57BL6 mouse assessed as reduction in body weight gain at 1 mg/kg, po QD; type: functional; design: scale not given: the % may be the effect or the level left; method in brief: as §4

IC50 (Acyl-CoA desaturase 1 [1]): 2 nM
concentration (Liver [5]): 10 µM
Ratio (Liver [7]): 1.5
concentration [8]: 5 µM
Cmax [11]: 1.3 µM
clearance [16]: 15 mL/min/kg
IC50 (Stearoyl-CoA desaturase): 21 nM
concentration (Zone of skin): 4 µM
Vd [17]: 7 L/kg
AUC [19]: 19 µM·h
IC50 (Acyl-CoA desaturase 1 [21]): 157 nM
Kp at 6 h [22]: 14
Structure (SMILES): Cc1nnc(-c2ccc(N3CCC(Oc4ccccc4C(F)(F)F)CC3)nn2)s1
Ratio IC50 (HepG2): 0.14
inhibition (INH) (Mus musculus [2]): 75%
inhibition (INH) (Mus musculus [3]): 62%
inhibition (Mus musculus [4]): Active
Activity (Mus musculus [6]): Toxic
inhibition in vivo at 5 mg/kg (Mus musculus [9]): 25%
inhibition (INH) (Mus musculus [10]): 55%
inhibition in vivo at 5 mg/kg (Mus musculus [12]): 92%
inhibition in vivo at 5 mg/kg (Mus musculus [13]): 56%
Activity (Mus musculus [14]): 20%
Activity (Mus musculus [15]): Non-toxic
Activity (Mus musculus [18]): Dose-dependent effect
Activity (Mus musculus [20]): Toxic
Activity (Mus musculus [23]): Dose-dependent effect
ED50 (Mus musculus [23]): 3 mg/kg
Activity (Mus musculus [24]): 10%
